Source: ChEMBL document CHEMBL1127690, “Antiinflammatory 4,5-diarylpyrroles: synthesis and QSAR” (J Med Chem, 1994)
Each block holds one compound with its values, some of them ahead of it.

Columns and labels:
Rattus norvegicus [1] = species on record: Rattus norvegicus; assay: Antiinflammatory activity against adjuvant induced arthritis in male charles river rats; format: functional
[2] = Ratio (12-day no effect/AA ED50) of the compound; format: functional
How it was run: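 Maximum no-effect dose from the 12-day study divided by the adjuvant arthritis ED50. […] Read-outs were mortality, pharmacologic or toxic signs, body and organ weights and gross necropsy.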

Rattus norvegicus [3] = species on record: Rattus norvegicus; assay: Compound was evaluated for 12 day tolerance in long evans rats; format: functional
[4] = Elimination half life at a dose of 12.7 uM/kg, po; format: ADME, organism-based; settings: in vivo
[5] = Elimination half life at a dose of 6.3 uM/kg iv; format: ADME, organism-based; settings: in vivo
[6] = Cmax value at a dose of 12.7 uM/kg, po; format: ADME, organism-based; design: dose 12.7 uM/kg, route oral; settings: in vivo
[7] = Gastrointestinal safety of a compound relative to indomethacin and piroxicam; format: ADME
How it was run: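 Male Sprague-Dawley rats (~165 g) received a single oral dose of drug or vehicle. Stomach and small intestine were examined for mucosal lesions under a 10× dissecting microscope in coded, randomized order. Any single lesion counted as positive. TD50 was calculated by the moving-average method.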

[8] = TD50/ED50 value of the compound; format: functional
How it was run: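 Ratio of the GI lesion TD50 to the established adjuvant arthritis paw ED50, both measured orally in rats.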

[9] = Volume of distribution at a dose of 6.3 uM/kg, iv; format: ADME, organism-based; settings: in vivo
[10] = Cmax value at a dose of 6.3 uM/kg, iv; format: ADME, organism-based; design: dose 6.3 uM/kg, route intravenous; settings: in vivo
Rattus norvegicus [11] = assay: Safety assessment in adjuvant induced arthritis rat model (AA),po; format: functional; settings: for ED50: read-out: ED50
Rattus norvegicus [12] = assay: Safety assessment in adjuvant induced arthritis rat model (AA),day 18,po; format: functional; settings: 432 h, read-out: ED50
[13] = Elimination half life at a dose of 7.1 uM/kg, iv; format: ADME, organism-based; settings: in vivo
[14] = Volume of distribution at a dose of 7.1 uM/kg, iv; format: ADME, organism-based; settings: in vivo
[15] = Bioavailability at a dose of 7.1 uM/kg, iv; format: ADME, organism-based; settings: eutheria, in vivo
[16] = Cmax value at a dose of 7.1 uM/kg, iv; format: ADME, organism-based; design: dose 7.1 uM/kg, route intravenous; settings: in vivo
[17] = Elimination half life at a dose of 14.3 uM/kg, po; format: ADME, organism-based; settings: in vivo
[18] = Maximum blood level reached after an oral dose of 5.0 mg/kg; format: ADME, organism-based; design: dose 5 mg/kg, route oral; settings: in vivo
[19] = Maximum blood level reached after an iv dose of 12.2 uM/kg; format: ADME, organism-based; design: dose 12.2 uM/kg, route intravenous; settings: in vivo
[20] = Elimination half life at dose of 12.2uM/kg, po; settings: in vivo
[21] = Elimination half life at dose of 12.2 uM/kg, iv; format: ADME, organism-based; settings: in vivo
[22] = Volume of distribution at dose of 12.2 uM/kg, iv; format: ADME, organism-based; settings: in vivo

SMILES: Cn1c(Cl)c(Cl)c(-c2ccc(F)cc2)c1-c1ccc(S(C)(=O)=O)cc1
ED50 (Rattus norvegicus [1]): 5 mg/kg

SMILES: CCOC(=O)CCCCn1c(Cl)cc(-c2ccc(F)cc2)c1-c1ccc(S(C)(=O)=O)cc1
ED50 (Rattus norvegicus [1]): > 100 mg/kg

SMILES: CS(=O)(=O)c1ccc(-c2[nH]c(S(=O)(=O)O)cc2-c2ccc(F)cc2)cc1.c1ccncc1
ED50 (Rattus norvegicus [1]): 12.7 mg/kg

SMILES: CS(=O)(=O)c1ccc(-c2[nH]c(Cl)c(Br)c2-c2ccc(F)cc2)cc1
ED50 (Rattus norvegicus [1]): 3.4 mg/kg

SMILES: CS(=O)(=O)c1ccc(-c2[nH]c(Br)cc2-c2ccc(F)cc2)cc1
Ratio [2]: > 43
ED50 (Rattus norvegicus [1]): 1.05 mg/kg
no-effect dose (Rattus norvegicus [3]): >46 µM/kg
half-life [4]: 9.9 h
half-life [5]: 10.2 h
Cmax [6]: 3 uM l-1
TD50 [7]: 95.9 µmol/kg
TD50/ED50 [8]: 36
Vd [9]: 3.5 L/kg
Cmax [10]: 2 uM l-1
ED50 (Rattus norvegicus [11]): 2.55 µmol/kg
ED50 (Rattus norvegicus [12]): 22.7 µmol/kg

half-life [13]: 6.1 h
Vd [14]: 9 L/kg
F [15]: 1
Cmax [16]: 1.4 uM l-1
half-life [17]: 5.8 h
Cmax [18]: 2.3 uM l-1
SMILES: CS(=O)(=O)c1ccc(-c2[nH]c(Cl)cc2-c2ccc(F)cc2)cc1
ED50 (Rattus norvegicus [1]): 0.5 mg/kg
TD50 [7]: 100 µmol/kg
TD50/ED50 [8]: 70
ED30 (Rattus norvegicus [11]): 1.43 µM/kg

Cmax [19]: 2.9 uM l-1
half-life [20]: 4.3 h
half-life [21]: 13.7 h
Vd [22]: 10 L/kg
SMILES: Cn1c(Br)cc(-c2ccc(F)cc2)c1-c1ccc(S(C)(=O)=O)cc1
ED50 (Rattus norvegicus [1]): 1.7 mg/kg
TD50 [7]: > 416 µmol/kg
TD50/ED50 [8]: > 100
ED50 (Rattus norvegicus [11]): 3.43 µmol/kg

SMILES: CS(=O)(=O)c1ccc(-c2[nH]c([N+](=O)[O-])cc2-c2ccc(F)cc2)cc1
ED50 (Rattus norvegicus [1]): 9 mg/kg

SMILES: CS(=O)(=O)c1ccc(-c2[nH]c(Br)c(Cl)c2-c2ccc(F)cc2)cc1
ED50 (Rattus norvegicus [1]): 4.28 mg/kg

SMILES: CS(=O)(=O)c1ccc(-c2[nH]c(F)c(F)c2-c2ccc(F)cc2)cc1
ED50 (Rattus norvegicus [1]): 0.31 mg/kg

SMILES: CC(=O)n1c(Br)cc(-c2ccc(F)cc2)c1-c1ccc(S(C)(=O)=O)cc1
ED50 (Rattus norvegicus [1]): 36.2 mg/kg

SMILES: CS(=O)(=O)c1ccc(-c2[nH]c(C(=O)C(F)(F)F)cc2-c2ccc(F)cc2)cc1
ED50 (Rattus norvegicus [1]): 19.4 mg/kg

SMILES: CS(=O)(=O)c1ccc(-c2[nH]c(S(C)(=O)=O)cc2-c2ccc(F)cc2)cc1
ED50 (Rattus norvegicus [1]): 36.6 mg/kg

SMILES: COc1ccc2c(c1)c(CC(=O)O)c(C)n2C(=O)c1ccc(Cl)cc1 [INDOMETHACIN]
ED50 (Rattus norvegicus [1]): 0.3 mg/kg
